High-throughput results as filed in PubChem.
This is a sample that favours compounds with a hit; in the whole collection about 5.8% have one here.
Pf Dd2 inh: inhibitors of Plasmodium falciparum Dd2 growth | P. falciparum Dd2 growth, SYBR Green, 72 h; hits give low values | 94,000 compounds, 2.3% hits | activity change, % at 10 µM; in the data active = activity change below about -80%
Tcruzi prolif: inhibitors of T. cruzi proliferation. T. cruzi beta-gal in NIH3T3, GalScreen luminescence, 90 h. inhibition, % at 8.34 µM. 77,000 compounds, 5.9% hits. AID 624255;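 active = mean inhibition above about 93%, with at least 55% of replicates each passing it, limit read from the data, passing the limit was not always enough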
IDH1 mut inh: blocks human IDH1 R132H reductase activity; inhibition, % at 10 µM; 70,000 compounds, 0.18% hits; O75874; diaphorase/resazurin fluorescence, 60 min; in the data active = inhibition above about 34%
Target sequence (O75874 whole entry R132H): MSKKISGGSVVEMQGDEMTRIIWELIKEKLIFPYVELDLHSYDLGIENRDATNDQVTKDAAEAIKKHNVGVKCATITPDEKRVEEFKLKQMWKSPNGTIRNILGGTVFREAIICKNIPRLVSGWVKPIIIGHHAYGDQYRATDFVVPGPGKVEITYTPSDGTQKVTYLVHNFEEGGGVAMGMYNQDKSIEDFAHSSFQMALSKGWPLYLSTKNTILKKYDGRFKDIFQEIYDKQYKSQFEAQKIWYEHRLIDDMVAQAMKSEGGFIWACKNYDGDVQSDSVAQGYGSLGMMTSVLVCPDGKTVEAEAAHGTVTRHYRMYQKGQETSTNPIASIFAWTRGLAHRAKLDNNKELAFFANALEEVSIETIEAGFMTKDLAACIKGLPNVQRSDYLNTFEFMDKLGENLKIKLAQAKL
KDM4C inh: blocks human GASC-1 (KDM4C) demethylase activity; GST-KDM4C 2-372, H3K9me3 peptide, LANCE TR-FRET; AID 720574; inhibition, % at 12.5 µM; 96,000 compounds, 0.15% hits;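 active = mean replicate inhibition above about 25%, with at least 55% of replicates also reaching it, limit read from the data, passing the limit was not always enough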
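Material: N-terminal GST-fused human GASC-1 (KDM4C) fragment, residues 2-372. Input: 10 nM enzyme. Incubation: enzyme reaction 30 min, then detection 60 min, both room temperature. Doses: one test concentration per compound. Read-out basis: inhibition from TR-FRET ratio decrease. Detection: LANCE TR-FRET, excitation 340 nm, emissions 618 and 671 nm.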
Each line names hits and unclear results; the compound was inactive in the other large screens.

CCCNC(=O)Nc1ccc2c(c1)OC[C@H](C)N(Cc1ccncc1)C[C@@H](C)[C@@H](OC)CN(C)C2=O	none
C[C@H]1CN([C@@H](C)CO)C(=O)Cc2cc(NS(=O)(=O)c3ccc(F)cc3)ccc2O[C@H]1CN(C)CC1CCCCC1	none
CN1CCN(C(=O)C[C@@H]2CC[C@H]3[C@@H](COC[C@H](O)CN3S(=O)(=O)c3cccc(Cl)c3)O2)CC1	none (no result: IDH1 mut inh)
C[C@@H]1CN([C@H](C)CO)C(=O)Cc2cc(NC(=O)Nc3ccc(C(F)(F)F)cc3)ccc2O[C@H]1CN(C)C(=O)Nc1cccc2ccccc12	Pf Dd2 inh -85
C[C@H]1CN([C@@H](C)CO)C(=O)c2cccc(NC(=O)C3CCOCC3)c2O[C@H]1CN(C)C(=O)Nc1cccc2ccccc12	none
CCCNC(=O)N1[C@@H](C#N)[C@H](c2ccccc2-c2ccccc2F)[C@@H]1CO	Pf Dd2 inh -88.5 (no result: Tcruzi prolif, IDH1 mut inh)
C[C@@H]1CN([C@@H](C)CO)C(=O)c2cccc(NC(=O)CCCCCC(=O)Nc3ccccc3N)c2O[C@@H]1CN(C)Cc1ccccc1	Pf Dd2 inh -87 (no result: Tcruzi prolif, IDH1 mut inh)
COc1ccc(C#Cc2ccc([C@@H]3[C@H](CO)N4CCCCN(C(=O)Nc5ccccc5F)C[C@@H]34)cc2)cc1	Pf Dd2 inh -82 (no result: IDH1 mut inh)
C[C@H]1CCCCO[C@@H](CN(C)S(=O)(=O)c2ccc(Cl)cc2)[C@@H](C)CN([C@@H](C)CO)C(=O)c2cc(NS(=O)(=O)c3ccccc3)ccc2O1	Pf Dd2 inh -83.0 (no result: Tcruzi prolif, IDH1 mut inh, KDM4C inh)
O=C(Nc1ccccc1C(=O)NCc1ccco1)c1ccccc1I	none (no result: Pf Dd2 inh, Tcruzi prolif, KDM4C inh)
COc1ccc2c3c([nH]c2c1)[C@H](CO)N(C(=O)Nc1ccc(F)cc1)CC31CN(Cc2cc(F)ccc2F)C1	none (no result: Tcruzi prolif, IDH1 mut inh)
O=C(C1CC1)N1CC2(C1)[C@@H](c1ccccc1)[C@@H](CO)N2Cc1nccs1	none (no result: Tcruzi prolif, IDH1 mut inh)
COc1ccc(NC(=O)N(C)C[C@@H]2Oc3cc(C#CCC(C)C)ccc3S(=O)(=O)N([C@H](C)CO)C[C@H]2C)cc1	none
COc1ccc(S(=O)(=O)N(C)C[C@H]2Oc3cc(C#CC4CCCCC4)ccc3S(=O)(=O)N([C@H](C)CO)C[C@@H]2C)cc1	Pf Dd2 inh -85.0 (no result: IDH1 mut inh)
O=C1C(=O)N(CCN2CCOCC2)C(c2ccc(Cl)cc2)C1C(=O)c1cccs1 (configuration not stated)	none (no result: Pf Dd2 inh, Tcruzi prolif, KDM4C inh)
Cc1cccc(-c2ccc([C@@H]3[C@H]4CN(C(=O)NC(C)C)CCCCN4[C@H]3CO)cc2)c1	none (no result: IDH1 mut inh)
COc1ccc2c3c([nH]c2c1)[C@@H](CO)N(CC1CC1)CC31CN(C(=O)c2cccc(F)c2)C1	none (no result: Tcruzi prolif, IDH1 mut inh)
C[C@H]1CN([C@@H](C)CO)C(=O)c2cc(-c3cccc(C(=O)N(C)C)c3)cnc2O[C@@H]1CN(C)S(=O)(=O)c1ccccc1	none (no result: Tcruzi prolif)
COc1cccc(CN2CCCCN3[C@H](CO)[C@@H](c4ccc(C#Cc5cccnc5)cc4)[C@H]3C2)c1	Pf Dd2 inh -86 (no result: IDH1 mut inh)
C[C@@H]1CN([C@H](C)CO)C(=O)c2cc(NC(=O)Nc3ccccc3)ccc2O[C@@H](C)CCCCO[C@@H]1CN(C)C(=O)C1CCCCC1	Pf Dd2 inh -86 (no result: KDM4C inh)
C[C@H](CO)N1C[C@H](C)[C@@H](CN(C)Cc2ccc(-c3ccccc3)cc2)Oc2c(NC(=O)CCCCCC(=O)Nc3ccccc3N)cccc2C1=O	Pf Dd2 inh -87 (no result: Tcruzi prolif)
C[C@H]1CCCCO[C@@H](CN(C)C(=O)C2CCCCC2)[C@@H](C)CN([C@@H](C)CO)C(=O)c2cc(NC(=O)NC3CCCCC3)ccc2O1	Pf Dd2 inh -82 (no result: IDH1 mut inh)
Cc1cccc(S(=O)(=O)N[C@@H]2CC[C@H](CCNC(=O)c3cnccn3)O[C@H]2CO)c1	none
C[C@@H]1CN([C@H](C)CO)C(=O)c2c(c3ccccc3n2C)-c2ccccc2CO[C@H]1CN(C)S(=O)(=O)c1ccc(Cl)cc1	Pf Dd2 inh -84
Cc1ccc(S(=O)(=O)N(C)C[C@H]2OCc3ccccc3-c3c(n(C)c4ccccc34)C(=O)N([C@@H](C)CO)C[C@@H]2C)cc1	Pf Dd2 inh -92 (no result: IDH1 mut inh)
O=C(NCc1ccccc1)[C@@H]1N[C@@H]2c3ccc(-c4ccccc4)c(=O)n3C[C@@H]2[C@H]1CO	none (no result: IDH1 mut inh)
COc1cccc(C#Cc2cnc3c(c2)C(=O)N([C@@H](C)CO)C[C@H](C)[C@@H](CN(C)C(=O)C2CCOCC2)O3)c1	Pf Dd2 inh -83 (no result: Tcruzi prolif)
C[C@@H]1CCCCO[C@@H](CN(C)Cc2ccc(C(F)(F)F)cc2)[C@H](C)CN([C@H](C)CO)C(=O)c2cc(NC(=O)CCCN(C)C)ccc2O1	Pf Dd2 inh -89
C[C@H]1CN([C@@H](C)CO)C(=O)Cc2cc(NS(=O)(=O)c3ccc(Cl)cc3)ccc2O[C@@H]1CN(C)Cc1ccc(C(=O)O)cc1	none
COCC(=O)N(C)C[C@H]1Oc2ncc(C#C[C@@H](C)O)cc2C(=O)N([C@H](C)CO)C[C@H]1C	none (no result: Pf Dd2 inh, IDH1 mut inh)
COc1ccc(S(=O)(=O)Nc2ccc3c(c2)C(=O)N([C@H](C)CO)C[C@@H](C)[C@@H](CN(C)Cc2ccc4c(c2)OCO4)OCCCC[C@H](C)O3)cc1	none (no result: IDH1 mut inh)
C[C@H]1CCCCO[C@@H](CN(C)C(=O)C2CCCCC2)[C@@H](C)CN([C@@H](C)CO)C(=O)c2cc(NC(=O)Cc3ccccc3)ccc2O1	Pf Dd2 inh -87
O=C(C[C@@H]1C[C@H]2c3cc(NS(=O)(=O)c4ccc(F)cc4)ccc3O[C@H]2[C@@H](CO)O1)NCc1ccc(-c2ccccc2)cc1	none
C[C@@H]1CN([C@@H](C)CO)C(=O)c2cccc(NC(=O)CCCCCC(=O)Nc3ccccc3N)c2O[C@@H]1CN(C)C(=O)Nc1ccc(F)cc1	Pf Dd2 inh -86 (no result: Tcruzi prolif, IDH1 mut inh)
CCCN(C)C[C@H]1OCCCC[C@@H](C)Oc2ccc(NC(=O)c3ccncc3)cc2C(=O)N([C@H](C)CO)C[C@@H]1C	none
C[C@@H]1CN([C@H](C)CO)C(=O)c2cc(NC(=O)CCCN(C)C)ccc2O[C@@H](C)CCCCO[C@@H]1CN(C)Cc1ccc(C(F)(F)F)cc1	Pf Dd2 inh -87
COc1ccccc1NC(=O)N1CCCCN2[C@H](C1)[C@@H](c1ccc(-c3cccc(C)c3)cc1)[C@@H]2CO	none (no result: IDH1 mut inh)
O=C(C[C@@H]1CC[C@H]2[C@@H](COC[C@@H](O)CN2Cc2ccc(C(F)(F)F)cc2)O1)N1CCc2ccccc2C1	none (no result: Tcruzi prolif, IDH1 mut inh)
C[C@H]1CN([C@@H](C)CO)C(=O)Cc2cc(NC(=O)Cn3cnnn3)ccc2O[C@H]1CN(C)Cc1ccc(Oc2ccccc2)cc1	none
CC(C)(C)S(=O)N1Cc2cc(C(=O)NCc3ccc4c(c3)OCO4)nc(-c3cccc(-c4cc5ccccc5o4)c3)c2[C@H]1CCO (some centres not stated)	Pf Dd2 inh -93 (no result: Tcruzi prolif, IDH1 mut inh)
C[C@@H]1CN([C@H](C)CO)C(=O)c2cccc(NC(=O)Nc3ccccc3)c2O[C@@H]1CN(C)Cc1ccc(Cl)c(Cl)c1	Pf Dd2 inh -86 (no result: IDH1 mut inh)
C[C@@H]1CN([C@@H](C)CO)S(=O)(=O)c2ccc(C3=CCCCC3)cc2O[C@H]1CN(C)C(=O)Cc1cccnc1	IDH1 mut inh 45.1
O=C(N[C@H]1CC[C@H](CCNS(=O)(=O)c2ccccc2Cl)O[C@H]1CO)c1ccc(F)cc1	none
C[C@H](CO)N1C[C@H](C)[C@H](CN(C)C(=O)Nc2cc(F)ccc2F)Oc2cc(/C=C/c3ccccc3)ccc2S1(=O)=O	Pf Dd2 inh -88 (no result: Tcruzi prolif)
O=C(c1ccc2c(c1)OCO2)N1CC(=O)N2[C@H](CO)[C@@H](c3ccc(C#CC4CCCC4)cc3)[C@@H]2C1	none (no result: Tcruzi prolif, IDH1 mut inh)
